System: Japanese patients with advanced solid tumors
Assay: Phase 1 study: safety, tolerability, DLT and treatment-emergent adverse events
Type: in vivo, human
How it was run: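 Open-label single-arm dose levels of 80 or 105 mg/m2 IV were given on day 1 of 14-day cycles, with at most 6 patients per level. Adverse events were graded by CTCAE v4.03. DLTs were related events in cycle 1 meeting predefined hematologic or nonhematologic criteria. Tolerability required a cycle 1 DLT rate <33%. Primary G-CSF prophylaxis was barred during DLT evaluation; G-CSF was allowed for treatment-emergent neutropenia and as secondary prophylaxis.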

SMILES: COc1cccc(OCCCN)c1-c1cc(Nc2cnc(C#N)cn2)n[nH]1 [Prexasertib]
- TEAE related to study treatment: Lung infection (105 mg/m^2 N = 6, Grade 3 + 4): 0 n (%)
- TEAE related to study treatment: Lymphocytopenia (105 mg/m^2 N = 6, Grade 3 + 4): 0 n (%)
- TEAE related to study treatment: Nausea (105 mg/m^2 N = 6, Grade 3 + 4): 0 n (%)
- TEAE related to study treatment: Neutropenia (105 mg/m^2 N = 6, Grade 3 + 4): 6 (100) n (%)
- TEAE related to study treatment: Pyrexia (105 mg/m^2 N = 6, Grade 3 + 4): 0 n (%)
- TEAE related to study treatment: Rash (105 mg/m^2 N = 6, Grade 3 + 4): 0 n (%)
- TEAE related to study treatment: Rash maculopapular (105 mg/m^2 N = 6, Grade 3 + 4): 0 n (%)
- TEAE related to study treatment: SVE (supraventricular extrasystoles) (105 mg/m^2 N = 6, Grade 3 + 4): 0 n (%)
- TEAE related to study treatment: Stomatitis (105 mg/m^2 N = 6, Grade 3 + 4): 0 n (%)
- TEAE related to study treatment: Thrombocytopenia (105 mg/m^2 N = 6, Grade 3 + 4): 1 (16.7) n (%)
- TEAE related to study treatment: Anemia (105 mg/m^2 N = 6, Grade 4): 0 n (%)
- TEAE related to study treatment: Any (105 mg/m^2 N = 6, Grade 4): 3 (50.0) n (%)
- TEAE related to study treatment: Atrial fibrillation (105 mg/m^2 N = 6, Grade 4): 0 n (%)
- TEAE related to study treatment: Constipation (105 mg/m^2 N = 6, Grade 4): 0 n (%)
- TEAE related to study treatment: ECG QT prolonged (105 mg/m^2 N = 6, Grade 4): 0 n (%)
- TEAE related to study treatment: Fatigue (105 mg/m^2 N = 6, Grade 4): 0 n (%)
- TEAE related to study treatment: Febrile neutropenia (105 mg/m^2 N = 6, Grade 4): 0 n (%)
- TEAE related to study treatment: Headache (105 mg/m^2 N = 6, Grade 4): 0 n (%)
- TEAE related to study treatment: Hypocalcemia (105 mg/m^2 N = 6, Grade 4): 0 n (%)
- TEAE related to study treatment: Leukopenia (105 mg/m^2 N = 6, Grade 4): 1 (16.7) n (%)
- TEAE related to study treatment: Lung infection (105 mg/m^2 N = 6, Grade 4): 0 n (%)
- TEAE related to study treatment: Lymphocytopenia (105 mg/m^2 N = 6, Grade 4): 0 n (%)
- TEAE related to study treatment: Nausea (105 mg/m^2 N = 6, Grade 4): 0 n (%)
- TEAE related to study treatment: Neutropenia (105 mg/m^2 N = 6, Grade 4): 3 (50.0) n (%)
- TEAE related to study treatment: Pyrexia (105 mg/m^2 N = 6, Grade 4): 0 n (%)
- TEAE related to study treatment: Rash (105 mg/m^2 N = 6, Grade 4): 0 n (%)
- TEAE related to study treatment: Rash maculopapular (105 mg/m^2 N = 6, Grade 4): 0 n (%)
- TEAE related to study treatment: SVE (supraventricular extrasystoles) (105 mg/m^2 N = 6, Grade 4): 0 n (%)
- TEAE related to study treatment: Stomatitis (105 mg/m^2 N = 6, Grade 4): 0 n (%)
- TEAE related to study treatment: Thrombocytopenia (105 mg/m^2 N = 6, Grade 4): 0 n (%)
- Patients with at least 1 AE that led to a dose adjustment (105 mg/m^2 group): 3 patients
- Patients with at least 1 AE that led to a dose delay (105 mg/m^2 group): 3 patients
- Patients with at least 1 AE that led to dose reduction (105 mg/m^2 group (105 to 80 mg/m^2)): 1 patient
- TEAE related to study treatment: Anemia (Total N = 12, Any grade): 3 (25.0) n (%)
- TEAE related to study treatment: Any (Total N = 12, Any grade): 12 (100) n (%)
- TEAE related to study treatment: Atrial fibrillation (Total N = 12, Any grade): 1 (8.3) n (%)
- TEAE related to study treatment: Constipation (Total N = 12, Any grade): 3 (25.0) n (%)
- TEAE related to study treatment: ECG QT prolonged (Total N = 12, Any grade): 2 (16.7) n (%)
- TEAE related to study treatment: Fatigue (Total N = 12, Any grade): 2 (16.7) n (%)
- TEAE related to study treatment: Febrile neutropenia (Total N = 12, Any grade): 2 (16.7) n (%)
- TEAE related to study treatment: Headache (Total N = 12, Any grade): 1 (8.3) n (%)
- TEAE related to study treatment: Hypocalcemia (Total N = 12, Any grade): 1 (8.3) n (%)
- TEAE related to study treatment: Leukopenia (Total N = 12, Any grade): 12 (100) n (%)
- TEAE related to study treatment: Lung infection (Total N = 12, Any grade): 1 (8.3) n (%)
- TEAE related to study treatment: Lymphocytopenia (Total N = 12, Any grade): 2 (16.7) n (%)
- TEAE related to study treatment: Nausea (Total N = 12, Any grade): 2 (16.7) n (%)
- TEAE related to study treatment: Neutropenia (Total N = 12, Any grade): 11 (91.7) n (%)
- TEAE related to study treatment: Pyrexia (Total N = 12, Any grade): 2 (16.7) n (%)
- TEAE related to study treatment: Rash (Total N = 12, Any grade): 1 (8.3) n (%)
- TEAE related to study treatment: Rash maculopapular (Total N = 12, Any grade): 2 (16.7) n (%)
- TEAE related to study treatment: SVE (supraventricular extrasystoles) (Total N = 12, Any grade): 1 (8.3) n (%)
- TEAE related to study treatment: Stomatitis (Total N = 12, Any grade): 1 (8.3) n (%)
- TEAE related to study treatment: Thrombocytopenia (Total N = 12, Any grade): 8 (66.7) n (%)
- TEAE related to study treatment: Anemia (Total N = 12, Grade 3): 1 (8.3) n (%)
- TEAE related to study treatment: Any (Total N = 12, Grade 3): 5 (41.7) n (%)
- TEAE related to study treatment: Atrial fibrillation (Total N = 12, Grade 3): 0 n (%)
- TEAE related to study treatment: Constipation (Total N = 12, Grade 3): 0 n (%)
- TEAE related to study treatment: ECG QT prolonged (Total N = 12, Grade 3): 0 n (%)
- TEAE related to study treatment: Fatigue (Total N = 12, Grade 3): 0 n (%)
- TEAE related to study treatment: Febrile neutropenia (Total N = 12, Grade 3): 1 (8.3) n (%)
- TEAE related to study treatment: Headache (Total N = 12, Grade 3): 0 n (%)
- TEAE related to study treatment: Hypocalcemia (Total N = 12, Grade 3): 0 n (%)
- TEAE related to study treatment: Leukopenia (Total N = 12, Grade 3): 5 (41.7) n (%)
- TEAE related to study treatment: Lung infection (Total N = 12, Grade 3): 0 n (%)
- TEAE related to study treatment: Lymphocytopenia (Total N = 12, Grade 3): 1 (8.3) n (%)
- TEAE related to study treatment: Nausea (Total N = 12, Grade 3): 0 n (%)
- TEAE related to study treatment: Neutropenia (Total N = 12, Grade 3): 4 (33.3) n (%)
- TEAE related to study treatment: Pyrexia (Total N = 12, Grade 3): 0 n (%)
- TEAE related to study treatment: Rash (Total N = 12, Grade 3): 0 n (%)
- TEAE related to study treatment: Rash maculopapular (Total N = 12, Grade 3): 0 n (%)
- TEAE related to study treatment: SVE (supraventricular extrasystoles) (Total N = 12, Grade 3): 0 n (%)
- TEAE related to study treatment: Stomatitis (Total N = 12, Grade 3): 0 n (%)
- TEAE related to study treatment: Thrombocytopenia (Total N = 12, Grade 3): 3 (25.0) n (%)
- TEAE related to study treatment: Anemia (Total N = 12, Grade 3 + 4): 2 (16.7) n (%)
- TEAE related to study treatment: Any (Total N = 12, Grade 3 + 4): 12 (100) n (%)
- TEAE related to study treatment: Atrial fibrillation (Total N = 12, Grade 3 + 4): 0 n (%)
- TEAE related to study treatment: Constipation (Total N = 12, Grade 3 + 4): 0 n (%)
- TEAE related to study treatment: ECG QT prolonged (Total N = 12, Grade 3 + 4): 0 n (%)
- TEAE related to study treatment: Fatigue (Total N = 12, Grade 3 + 4): 0 n (%)
- TEAE related to study treatment: Febrile neutropenia (Total N = 12, Grade 3 + 4): 2 (16.7) n (%)
- TEAE related to study treatment: Headache (Total N = 12, Grade 3 + 4): 0 n (%)
- TEAE related to study treatment: Hypocalcemia (Total N = 12, Grade 3 + 4): 0 n (%)
- TEAE related to study treatment: Leukopenia (Total N = 12, Grade 3 + 4): 9 (75.0) n (%)
- TEAE related to study treatment: Lung infection (Total N = 12, Grade 3 + 4): 0 n (%)
- TEAE related to study treatment: Lymphocytopenia (Total N = 12, Grade 3 + 4): 1 (8.3) n (%)
- TEAE related to study treatment: Nausea (Total N = 12, Grade 3 + 4): 0 n (%)
- TEAE related to study treatment: Neutropenia (Total N = 12, Grade 3 + 4): 10 (83.3) n (%)
- TEAE related to study treatment: Pyrexia (Total N = 12, Grade 3 + 4): 0 n (%)
- TEAE related to study treatment: Rash (Total N = 12, Grade 3 + 4): 0 n (%)
- TEAE related to study treatment: Rash maculopapular (Total N = 12, Grade 3 + 4): 0 n (%)
- TEAE related to study treatment: SVE (supraventricular extrasystoles) (Total N = 12, Grade 3 + 4): 0 n (%)
- TEAE related to study treatment: Stomatitis (Total N = 12, Grade 3 + 4): 0 n (%)
- TEAE related to study treatment: Thrombocytopenia (Total N = 12, Grade 3 + 4): 4 (33.3) n (%)
- TEAE related to study treatment: Anemia (Total N = 12, Grade 4): 1 (8.3) n (%)
- TEAE related to study treatment: Any (Total N = 12, Grade 4): 7 (58.3) n (%)
- TEAE related to study treatment: Atrial fibrillation (Total N = 12, Grade 4): 0 n (%)
- TEAE related to study treatment: Constipation (Total N = 12, Grade 4): 0 n (%)
- TEAE related to study treatment: ECG QT prolonged (Total N = 12, Grade 4): 0 n (%)
- TEAE related to study treatment: Fatigue (Total N = 12, Grade 4): 0 n (%)
- TEAE related to study treatment: Febrile neutropenia (Total N = 12, Grade 4): 1 (8.3) n (%)
- TEAE related to study treatment: Headache (Total N = 12, Grade 4): 0 n (%)
- TEAE related to study treatment: Hypocalcemia (Total N = 12, Grade 4): 0 n (%)
- TEAE related to study treatment: Leukopenia (Total N = 12, Grade 4): 4 (33.3) n (%)
- TEAE related to study treatment: Lung infection (Total N = 12, Grade 4): 0 n (%)
- TEAE related to study treatment: Lymphocytopenia (Total N = 12, Grade 4): 0 n (%)
- TEAE related to study treatment: Nausea (Total N = 12, Grade 4): 0 n (%)
- TEAE related to study treatment: Neutropenia (Total N = 12, Grade 4): 6 (50.0) n (%)
- TEAE related to study treatment: Pyrexia (Total N = 12, Grade 4): 0 n (%)
- TEAE related to study treatment: Rash (Total N = 12, Grade 4): 0 n (%)
- TEAE related to study treatment: Rash maculopapular (Total N = 12, Grade 4): 0 n (%)
- TEAE related to study treatment: SVE (supraventricular extrasystoles) (Total N = 12, Grade 4): 0 n (%)
- TEAE related to study treatment: Stomatitis (Total N = 12, Grade 4): 0 n (%)
- TEAE related to study treatment: Thrombocytopenia (Total N = 12, Grade 4): 1 (8.3) n (%)
- Frequently-reported TEAE: leukopenia (all 12 patients): 100%
- Frequently-reported TEAE: neutropenia (all 12 patients): 91.7%
- Frequently-reported TEAE: thrombocytopenia (all 12 patients): 66.7%
- Nonhematologic grade 3 or 4 treatment-related TEAE (all 12 patients): no reported nonhematologic grade 3 or 4 treatment‐related TEAE
- Treatment-related grade 4 TEAE: anemia (all 12 patients (1 instance)): 8.3%
- Treatment-related grade 4 TEAE: febrile neutropenia (all 12 patients (1 instance)): 8.3%
- Treatment-related grade 4 TEAE: thrombocytopenia (all 12 patients (1 instance)): 8.3%
- Treatment-related grade 4 TEAE: leukopenia (all 12 patients (4 patients)): 33.3%
- Treatment-related grade 4 TEAE: neutropenia (all 12 patients (6 patients)): 50.0%
- AE that led to treatment interruption (all patients): No patients experienced AE that led to treatment interruption
- Clinically significant cardiac toxicities or AE related to QT prolongation (all patients): No clinically significant cardiac toxicities or AE related to QT prolongation were observed
- Discontinuation of the study due to an AE (all patients): no patients discontinued the study due to an AE
- Patient deaths during the study (all patients): No patient deaths were reported
- Patients with at least 1 AE that led to a dose adjustment (all patients (8 patients)): 66.7%
- Patients with at least 1 AE that led to dose reduction (all patients (Five patients)): 41.7%
- Patients with at least 1 AE that led to a dose delay (all patients (Six patients)): 50.0%
- Dose reduction due to febrile neutropenia (all patients, 1 patient in each group): 16.7%
- Dose delay due to neutropenia (all patients, 2 patients in each group): 33.3%
- Neutrophil count nadir in patients with grade 4 drug-related neutropenia (day of cycle): ~8 days
- Duration of grade 4 neutrophil decreases (in most cases, transient): < 5 days
- Tolerability (DLT frequency in cycle 1 <33%) (recommended dose of 105 mg/m^2, Japanese patients): confirmed

From publication PMC6247064 (Cancer Science, 2018)
